Article PMC4975651 (Molecular cell, 2016)

System: Slug, CD44, EGFR, and VEGFA genes
Format: cell-based, human
Conditions: ectopic expression, ZMYND8-depleted DU145 cells, n = 5
How it was run: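 DU145 cells were infected with shZMYND8-97 lentivirus, then transfected with control vector, wild-type FLAG-ZMYND8, PHD point mutants (D108A, F109D) or a Bromo mutant (YN/AA). Construct expression was checked by western blot. DU145 cells treated with shLuciferase and transfected with control vector served as the control. CD44, Slug, VEGFA and EGFR expression was measured across 5 replicates.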

B1: FLAG-ZMYND8: ectopically expressed WT FLAG-ZMYND8 (protein, UniProt Q9ULU4 1-1186, looked up)
MYND-type zinc …: MDISTRSKDPGSAERTAQKRKFPSPPHSSNGHSPQDTSTSPIKKKKKPGLLNSNNKEQSELRHGPFYYMKQPLTTDPVDVVPQDGRNDFYCWVCHREGQVLCCELCPRVYHAKCLRLTSEPEGDWFCPECEKITVAECIETQSKAMTMLTIEQLSYLLKFAIQKMKQPGTDAFQKPVPLEQHPDYAEYIFHPMDLCTLEKNAKKKMYGCTEAFLADAKWILHNCIIYNGGNHKLTQIAKVVIKICEHEMNEIEVCPECYLAACQKRDNWFCEPCSNPHPLVWAKLKGFPFWPAKALRDKDGQVDARFFGQHDRAWVPINNCYLMSKEIPFSVKKTKSIFNSAMQEMEVYVENIRRKFGVFNYSPFRTPYTPNSQYQMLLDPTNPSAGTAKIDKQEKVKLNFDMTASPKILMSKPVLSGGTGRRISLSDMPRSPMSTNSSVHTGSDVEQDAEKKATSSHFSASEESMDFLDKSTASPASTKTGQAGSLSGSPKPFSPQLSAPITTKTDKTSTTGSILNLNLDRSKAEMDLKELSESVQQQSTPVPLISPKRQIRSRFQLNLDKTIESCKAQLGINEISEDVYTAVEHSDSEDSEKSDSSDSEYISDDEQKSKNEPEDTEDKEGCQMDKEPSAVKKKPKPTNPVEIKEELKSTSPASEKADPGAVKDKASPEPEKDFSEKAKPSPHPIKDKLKGKDETDSPTVHLGLDSDSESELVIDLGEDHSGREGRKNKKEPKEPSPKQDVVGKTPPSTTVGSHSPPETPVLTRSSAQTSAAGATATTSTSSTVTVTAPAPAATGSPVKKQRPLLPKETAPAVQRVVWNSSSKFQTSSQKWHMQKMQRQQQQQQQQNQQQQPQSSQGTRYQTRQAVKAVQQKEITQSPSTSTITLVTSTQSSPLVTSSGSMSTLVSSVNADLPIATASADVAADIAKYTSKMMDAIKGTMTEIYNDLSKNTTGSTIAEIRRLRIEIEKLQWLHQQELSEMKHNLELTMAEMRQSLEQERDRLIAEVKKQLELEKQQAVDETKKKQWCANCKKEAIFYCCWNTSYCDYPCQQAHWPEHMKSCTQSATAPQQEADAEVNTETLNKSSQGSSSSTQSAPSETASASKEKETSAEKSKESGSTLDLSGSRETPSSILLGSNQGSDHSRSNKSSWSSSDEKRGSTRSDHNTSTSTKSLLPKESRLDTFWD
modifications: FLAG tag
B1 was tested, and the “expression levels of Slug, CD44, EGFR, and VEGFA genes” value was “significantly downregulated”.
